Laboratory results taken from ChEMBL document CHEMBL2146434, “Synthesis and biological evaluation of new amino acid and dipeptide derivatives of neocryptolepine as anticancer agents” (J Med Chem, 2012).

What was measured:
Mus musculus [1] = assay: Toxicity in C57BL/6 mouse xenografted with mouse LLC cells assessed as body weight loss at 30 mg/kg/day, sc administered on day 9 to day 12 of tumor implantation; assay type: organism-based; design: route subcutaneous; settings: in vivo
Summary of the method: (§1)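 Mouse Lewis lung carcinoma (LLC) cells inoculated sc into mice. Daily dosing from day 9: 15 mg kg⁻¹ day⁻¹ through day 13 or 30 mg kg⁻¹ day⁻¹ through day 12; 25 or 50 mg kg⁻¹ day⁻¹ through day 13. Route is given as ip in tables and text but sc in figure legends. Body weight monitored for loss alongside tumor growth. Single 100 mg/kg cyclophosphamide dose as cytostatic control.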

Mus musculus [2] = assay: Toxicity in C57BL/6 mouse xenografted with mouse LLC cells assessed as body weight loss at 15 mg/kg/day, sc administered on day 9 to day 13 of tumor implantation; assay type: organism-based; design: route subcutaneous; settings: in vivo
Summary of the method: (§2)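 Body weight was tracked in C57BL/6 mice bearing subcutaneously inoculated LLC during therapy given daily from day 9 to day 13. A single 100 mg/kg dose of cyclophosphamide served as the cytostatic control group.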

Mus musculus [3] = assay: Toxicity in C57BL/6 mouse xenografted with mouse LLC cells assessed as body weight loss at 30 mg/kg/day, ip administered on day 9 to day 12 of tumor implantation; assay type: organism-based; design: route intraperitoneal; settings: in vivo; summary of the method: as §1
KB = assay: Cytotoxicity against human KB cells after 72 hrs by SRB assay; assay type: functional, cell-based
A549 = assay: Cytotoxicity against human A549 cells after 72 hrs by SRB assay; assay type: functional, cell-based; settings: A549, 72 h
Summary of the method: (§3)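 IC50 is the compound concentration giving 50% inhibition of cell proliferation. It was determined on normal mouse BALB/3T3 fibroblasts and on human A549, MCF-7 and LoVo cancer lines, with doxorubicin hydrochloride and DiMIQ as reference compounds.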

MCF7 = assay: Cytotoxicity against human MCF7 cells after 72 hrs by SRB assay; assay type: functional, cell-based; settings: MCF7, 72 h; summary of the method: as §3
LoVo = assay: Cytotoxicity against human LoVo cells after 72 hrs by SRB assay; assay type: functional, cell-based; summary of the method: as §3
[4] = system: Lewis lung carcinoma cell line; assay: Antineoplastic activity against mouse LLC cells xenografted in C57BL/6 mouse assessed as tumor growth inhibition at 25 mg/kg/day, ip administered on day 10 to day 14 of tumor implantation measured on day 12; assay type: functional; settings: route intraperitoneal, read-out: TGI
Summary of the method: (§4)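 Mice bore Lewis lung carcinoma (LLC) inoculated subcutaneously and received test agents intraperitoneally at 15–50 mg kg⁻¹ day⁻¹ from day 9 or day 10. A single 100 mg/kg cyclophosphamide dose was the cytostatic control. Tumor growth was followed as the group median, and TGI% was calculated from medians versus untreated controls. Significance was tested by nonparametric Kruskal–Wallis multiple comparison, p < 0.05.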

[5] = system: Lewis lung carcinoma cell line; assay: Antineoplastic activity against mouse LLC cells xenografted in C57BL/6 mouse assessed as tumor growth inhibition at 25 mg/kg/day, ip administered on day 10 to day 14 of tumor implantation measured on day 14; assay type: functional; settings: route intraperitoneal, read-out: TGI; summary of the method: as §4
[6] = system: Lewis lung carcinoma cell line; assay: Antineoplastic activity against mouse LLC cells xenografted in C57BL/6 mouse assessed as tumor growth inhibition at 25 mg/kg/day, ip administered on day 10 to day 14 of tumor implantation measured on day 17; assay type: functional; settings: route intraperitoneal, read-out: TGI; summary of the method: as §4
[7] = system: Lewis lung carcinoma cell line; assay: Antineoplastic activity against mouse LLC cells xenografted in C57BL/6 mouse assessed as tumor growth inhibition at 25 mg/kg/day, ip administered on day 10 to day 14 of tumor implantation measured on day 19; assay type: functional; settings: route intraperitoneal, read-out: TGI; summary of the method: as §4
[8] = system: Lewis lung carcinoma cell line; assay: Antineoplastic activity against mouse LLC cells xenografted in C57BL/6 mouse assessed as tumor growth inhibition at 25 mg/kg/day, ip administered on day 10 to day 14 of tumor implantation measured on day 21; assay type: functional; settings: route intraperitoneal, read-out: TGI; summary of the method: as §4
[9] = system: Lewis lung carcinoma cell line; assay: Antineoplastic activity against mouse LLC cells xenografted in C57BL/6 mouse assessed as tumor growth inhibition at 25 mg/kg/day, ip administered on day 10 to day 14 of tumor implantation measured on day 24; assay type: functional; settings: route intraperitoneal, read-out: TGI; summary of the method: as §4
[10] = system: Lewis lung carcinoma cell line; assay: Antineoplastic activity against mouse LLC cells xenografted in C57BL/6 mouse assessed as tumor growth inhibition at 50 mg/kg/day, ip administered on day 10 to day 14 of tumor implantation measured on day 12; assay type: functional; settings: route intraperitoneal, read-out: TGI; summary of the method: as §4
[11] = system: Lewis lung carcinoma cell line; assay: Antineoplastic activity against mouse LLC cells xenografted in C57BL/6 mouse assessed as tumor growth inhibition at 50 mg/kg/day, ip administered on day 10 to day 14 of tumor implantation measured on day 14; assay type: functional; settings: route intraperitoneal, read-out: TGI; summary of the method: as §4
[12] = system: Lewis lung carcinoma cell line; assay: Antineoplastic activity against mouse LLC cells xenografted in C57BL/6 mouse assessed as tumor growth inhibition at 50 mg/kg/day, ip administered on day 10 to day 14 of tumor implantation measured on day 17; assay type: functional; settings: route intraperitoneal, read-out: TGI; summary of the method: as §4
[13] = system: Lewis lung carcinoma cell line; assay: Antineoplastic activity against mouse LLC cells xenografted in C57BL/6 mouse assessed as tumor growth inhibition at 50 mg/kg/day, ip administered on day 10 to day 14 of tumor implantation measured on day 19; assay type: functional; settings: route intraperitoneal, read-out: TGI; summary of the method: as §4
[14] = system: Lewis lung carcinoma cell line; assay: Antineoplastic activity against mouse LLC cells xenografted in C57BL/6 mouse assessed as tumor growth inhibition at 50 mg/kg/day, ip administered on day 10 to day 14 of tumor implantation measured on day 21; assay type: functional; settings: route intraperitoneal, read-out: TGI; summary of the method: as §4
[15] = system: Lewis lung carcinoma cell line; assay: Antineoplastic activity against mouse LLC cells xenografted in C57BL/6 mouse assessed as tumor growth inhibition at 50 mg/kg/day, ip administered on day 10 to day 14 of tumor implantation measured on day 24; assay type: functional; settings: route intraperitoneal, read-out: TGI; summary of the method: as §4
Mus musculus [16] = assay: Toxicity in C57BL/6 mouse xenografted with mouse LLC cells assessed as body weight loss at 15 mg/kg/day, ip administered on day 9 to day 13 of tumor implantation; assay type: organism-based; design: route intraperitoneal; settings: in vivo; summary of the method: as §2
Mus musculus [17] = assay: Toxicity in C57BL/6 mouse xenografted with mouse LLC cells assessed as body weight loss at 25 mg/kg/day, sc administered on day 9 to day 13 of tumor implantation; assay type: organism-based; design: route subcutaneous; settings: in vivo; summary of the method: as §2
Mus musculus [18] = assay: Toxicity in C57BL/6 mouse xenografted with mouse LLC cells assessed as body weight loss at 50 mg/kg/day, sc administered on day 9 to day 13 of tumor implantation; assay type: organism-based; design: route subcutaneous; settings: in vivo; summary of the method: as §1
[19] = Dissociation constant, pKa of the compound in PBS buffer at 5 uM at pH 2 to 10 by UV-spectrophotometric analysis; assay type: physicochemical
Summary of the method: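 UV spectrophotometric titration at a final compound concentration of 5 μM. At this concentration the absorbance–concentration relationship stayed linear. pKa was read from spectral changes across pH.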

[20] = Octanol-water partition coefficient, log P of the compound in citric buffer at pH 2.5 by spectrophotometric analysis; assay type: physicochemical
Summary of the method: (§5)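 Octanol–water partitioning, with log P defined as log(C_octanol/C_water). Compound in the aqueous phase was measured spectrophotometrically, and octanol content was obtained by subtracting the supernatant concentration from the total. Values are the mean of two independent experiments, each run in triplicate.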

[21] = Octanol-water partition coefficient, log P of the compound in PBS buffer at pH 7.4 by spectrophotometric analysis; assay type: physicochemical; summary of the method: as §5
[22] = Toxicity in human erythrocytes assessed as hemolysis at 0.3 mM after 30 mins by spectrophotometric analysis; assay type: cell-based, Erythrocyte; settings: read-out: Activity
Summary of the method: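 Human erythrocyte suspension under isotonic conditions (pH 7.4, hematocrit 50%). Compound added across a concentration series and incubated 30 min at 37 °C before hemolysis was scored. Mean ± SD of three individual determinations. Statistics by Mann–Whitney U test, p < 0.05.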

[23] = Solubility of the compound in water; assay type: physicochemical; settings: buffer
Mus musculus [24] = assay: Toxicity in C57BL/6 mouse xenografted with mouse LLC cells at 25 to 50 mg/kg/day, ip administered on day 9 to day 13 of tumor implantation; assay type: organism-based; design: route intraperitoneal; settings: in vivo; summary of the method: as §1

Cc1c2c3cc(NC(=O)CNC(=O)[C@@H]4CCCN4)ccc3nc-2n(C)c2ccccc12.Cl.Cl
Activity (Mus musculus [1]): <= 15% | Activity (Mus musculus [2]): <= 15% | Activity (Mus musculus [3]): <= 15% | IC50 (KB): 3.73 µM | IC50 (A549): 1.15 µM | IC50 (MCF7): 1.43 µM | IC50 (LoVo): 0.98 µM | inhibition in vivo at 25 mg/kg/day [4]: 12.9% | inhibition in vivo at 25 mg/kg/day [5]: 11.6% | inhibition in vivo at 25 mg/kg/day [6]: 0% | inhibition in vivo at 25 mg/kg/day [7]: 3.1% | inhibition in vivo at 25 mg/kg/day [8]: 0% | inhibition in vivo at 25 mg/kg/day [9]: 0% | inhibition in vivo at 50 mg/kg/day [10]: 16.3% | inhibition in vivo at 50 mg/kg/day [11]: 36.5% | inhibition in vivo at 50 mg/kg/day [12]: 18.5% | inhibition in vivo at 50 mg/kg/day [13]: 33.1% | inhibition in vivo at 50 mg/kg/day [14]: 32.5% | inhibition in vivo at 50 mg/kg/day [15]: 8.19% | Activity (Mus musculus [16]): <= 15% | Activity (Mus musculus [17]): <= 15% | Activity (Mus musculus [18]): <= 15% | pKa at 5 µM [19]: 7.3 | logP [20]: -1.9 | logD [21]: -0.1 | hemolysis at 0.5 h, 300 µM [22]: 9.97% | solubility [23]: soluble | Activity (Mus musculus [24]): Non-toxic
